In brackets after ≈: the same amount, converted by molar mass.
Key:
[1] = tested on: Mycobacterium tuberculosis; experiment: Antitubercular activity against Mycobacterium tuberculosis after 7 to 14 days by microbroth dilution technique; assay type: functional
Summary of the method: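 M. tuberculosis: CLSI microbroth dilution using two-fold serial drug dilutions in broth. Inoculum about 10^6 CFU/mL; top final concentration 200 µg/mL. Incubated aerobically at 37°C for 7 or 14 days. MIC taken as the lowest concentration preventing visible growth by eye.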

[2] = Solubility of the compound at pH 7.4 after 18 hrs by UV spectrometry; assay type: physicochemical; details: buffer; for solubility at 18 h: pH 7.4
Summary of the method: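 10 mM DMSO stocks diluted 100-fold in system solution buffer pH 7.4 and held 18 h at room temperature. Filtered, diluted 1:1 with isopropanol and measured by UV (230–500 nm). Compared against a 600-fold diluted reference in buffer/isopropanol. Triplicates.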

[3] = Half life in mouse liver microsomes; assay type: ADME, Microsome
Summary of the method: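 Mouse liver microsomes at 0.6381 mg/mL protein in 0.1 M potassium phosphate pH 7.4 with EDTA. Reaction started with NADPH regenerating system at 37°C; six time points including 0, triplicate wells. Quenched in cold acetonitrile with warfarin internal standard, analysed by LC–MS. Half-life from a first-order least-squares fit.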

[4] = Half life in human liver microsomes; assay type: ADME, Microsome
[5] = Apparent permeability of the compound from apical to basal side of human Caco2 cells at 50 umol/L after 2 hrs by UPLC/MS analysis; assay type: ADME, cell-based; details: Caco-2
Summary of the method: (§1)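 Caco-2 monolayers grown 7 days on Transwell inserts, washed with HBSS/HEPES pH 7.4. Compound at 50 µmol/L added apically or basolaterally, then 2 h at 37°C. Receiver side sampled and quantified by UPLC/MS. Papp = (dQ/dt)/(A×C0), triplicates.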

[6] = Apparent permeability of the compound from basal to apical side of human Caco2 cells at 50 umol/L after 2 hrs by UPLC/MS analysis; assay type: ADME, cell-based; details: Caco-2; summary of the method: as §1
[7] = Efflux ratio of apparent permeability from basal to apical side to apical to basal side of human Caco2 cells; details: Caco-2
[8] = Plasma protein binding in mouse at 10 uM after 4 hrs by LC/MS analysis; assay type: ADME, cell-free; details: read-out: PPB (converted)
Summary of the method: (§2)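 Compound at 10 µM (0.1% DMSO) in mouse or human plasma. Rapid equilibrium dialysis (MWCO 8K) against DPBS pH 7.4, 4 h at 37°C with orbital shaking. Both chambers matrix-matched, precipitated with acetonitrile containing warfarin internal standard, quantified by LC–MS. %Free = buffer/plasma × 100; %Bound = 100 − %Free.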

Staphylococcus aureus = experiment: Antibacterial activity against Staphylococcus aureus ATCC 29213 after overnight incubation by microbroth dilution technique; assay type: functional
Summary of the method: (§3)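 Two-fold serial broth dilutions per CLSI; inoculum about 10^5 CFU/mL; top final drug concentration 200 µg/mL; incubated aerobically overnight at 37°C. MIC read visually as the lowest concentration with no visible growth.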

Streptococcus pyogenes = experiment: Antibacterial activity against Streptococcus pyogenes ATCC 700294 after overnight incubation by microbroth dilution technique; assay type: functional; summary of the method: as §3
Streptococcus pneumoniae = experiment: Antibacterial activity against Streptococcus pneumoniae DAW27 after overnight incubation by microbroth dilution technique; assay type: functional; summary of the method: as §3
Enterococcus faecalis = experiment: Antibacterial activity against Enterococcus faecalis ATCC 3186 after overnight incubation by microbroth dilution technique; assay type: functional; summary of the method: as §3
Bacillus subtilis = experiment: Antibacterial activity against Bacillus subtilis ATCC 23857 after overnight incubation by microbroth dilution technique; assay type: functional
Summary of the method: (§4)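 Non-mycobacterial strains: two-fold serial dilutions in broth by CLSI microbroth dilution. Inoculum about 10^5 cfu/mL; top final drug concentration 200 µg/mL. Aerobic incubation at 37°C overnight. MIC read visually as the lowest concentration with no visible growth.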

Bacillus anthracis = experiment: Antibacterial activity against Bacillus anthracis Sterne 34F2 after overnight incubation by microbroth dilution technique; assay type: functional; summary of the method: as §4
Escherichia coli = experiment: Antibacterial activity against Escherichia coli K12 after overnight incubation by microbroth dilution technique; assay type: functional; details: K-12; summary of the method: as §4
[9] = Cmax in Sprague-Dawley rat at 10 mg/kg, iv; assay type: ADME, organism-based; set-up: dose 10 mg/kg, route intravenous; details: in vivo
Summary of the method: (§5)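 Rats, n=5, given 10 mg/kg IV via femoral vein catheter. Vehicle was 2% ethanol/saline or 30% DMSO/30% propylene glycol/20% PEG 3000/20% saline, depending on compound. Plasma sampled 0–48 h and urine collected in intervals to 48 h; both assayed by LC-MS/MS after acetonitrile precipitation. Non-compartmental analysis: CL = dose/AUC0-∞; fe = cumulative unchanged urinary amount/dose.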

[10] = AUC (0 to infinity) in Sprague-Dawley rat at 10 mg/kg, iv; assay type: ADME, organism-based; set-up: time infinity, dose 10 mg/kg, route intravenous; details: plasma; summary of the method: as §5
[11] = Half life in Sprague-Dawley rat at 10 mg/kg, iv; assay type: ADME, organism-based; set-up: dose 10 mg/kg, route intravenous; details: in vivo; summary of the method: as §5
[12] = Clearance in Sprague-Dawley rat at 10 mg/kg, iv; assay type: ADME, organism-based; set-up: dose 10 mg/kg, route intravenous; details: in vivo; summary of the method: as §5
[13] = Volume of distribution in Sprague-Dawley rat at 10 mg/kg, iv; assay type: ADME, organism-based; set-up: dose 10 mg/kg, route intravenous; details: in vivo; summary of the method: as §5
[14] = Drug excretion in Sprague-Dawley rat urine at 10 mg/kg, iv; assay type: ADME, organism-based; set-up: dose 10 mg/kg, route intravenous; details: read-out: Drug excretion; summary of the method: as §5
Rattus norvegicus [15] = experiment: Oral bioavailability in Sprague-Dawley rat at 100 mg/kg; assay type: ADME, organism-based; details: in vivo
Summary of the method: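 Fasted rats, n=5, dosed 100 mg/kg by oral gavage. Vehicle was 2% methanol, 60:40 PEG 3000/water or 10% vitamin E TPGS, depending on compound. Plasma sampled to 48 h and assayed by LC-MS/MS. F = (AUCoral×DoseIV)/(AUCIV×Doseoral), referenced to 10 mg/kg IV.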

Vero = experiment: Cytotoxicity against african green monkey Vero cells after 72 hrs by MTT assay; assay type: cell-based; details: Chlorocebus sabaeus
Summary of the method: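 Vero cells in DMEM with 10% FBS, seeded at ~10% confluency and left to adhere overnight. Two-fold serial dilutions applied for 72 h at 37°C, 5% CO2. MTT read-out at 570 nm after overnight solubilization.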

Rattus norvegicus [16] = experiment: Toxicity in Sprague-Dawley rat assessed as seizures at 10 mg/kg, iv; assay type: organism-based; set-up: dose 10 mg/kg, route intravenous; details: in vivo
Summary of the method: (§6)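 Observed during rat IV pharmacokinetic study (n=5). Single 10 mg/kg dose via femoral vein catheter, flushed with heparinized locking solution. Vehicle was 2% ethanol/saline or 30% DMSO/30% propylene glycol/20% PEG 3000/20% saline. Animals followed with serial blood sampling to 48 h.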

Rattus norvegicus [17] = experiment: Toxicity in Sprague-Dawley rat assessed as mortality at 10 mg/kg, iv; assay type: organism-based; set-up: dose 10 mg/kg, route intravenous; details: in vivo; summary of the method: as §6
Rattus norvegicus [18] = experiment: Toxicity in Sprague-Dawley rat assessed as mortality at 100 mg/kg, po; assay type: organism-based; set-up: dose 100 mg/kg, route oral; details: in vivo
Summary of the method: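 Observed during rat oral pharmacokinetic study (n=5). Overnight-fasted animals, water ad libitum, received 100 mg/kg by oral gavage. Vehicle was compound-dependent: 2% methanol (sonicated), 60:40 PEG 3000/water, or 10% vitamin E TPGS. Animals followed with sampling to 48 h.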

[19] = Plasma protein binding in human at 10 uM after 4 hrs by LC/MS analysis; assay type: ADME, cell-free; details: read-out: PPB (converted); summary of the method: as §2

Row | SMILES | half-life [3] | half-life [4] | Papp A→B at 2 h, 50 µM [5] | Papp B→A at 2 h, 50 µM [6] | fraction unbound at 4 h, 10 µM [8] | MIC (Staphylococcus aureus) | MIC (Streptococcus pyogenes) | MIC (Streptococcus pneumoniae) | MIC (Enterococcus faecalis) | MIC (Bacillus subtilis) | MIC (Bacillus anthracis) | MIC (Escherichia coli) | Cmax [9] | AUC(0-inf) [10] | half-life [11] | clearance [12] | Vd [13] | dose excreted [14] | F (Rattus norvegicus [15]) | IC50 (Vero) | further results
1 | O=[N+]([O-])c1ccc(C2=NOC(c3ccc(N4CCCCC4)cc3)C2)o1 (stereo not drawn) | 0.78 h | 0.47 h | 7.61 ×10⁻⁶ cm/s | 10.3 ×10⁻⁶ cm/s | 0.012 | 12.5 µg/mL (≈ 36.6 µM) | 100 µg/mL (≈ 293 µM) | 200 µg/mL (≈ 586 µM) | > 200 µg/mL | 50 µg/mL (≈ 146 µM) | > 200 µg/mL | > 200 µg/mL | 2280 ng/mL | 2750 ng·h/mL | 2.79 h | 62.8 mL/min/kg | 10.9 L/kg | 0% | 29.4% | 2.5 µg/mL (≈ 7.32 µM) | MIC [1]: 6 µg/mL (≈ 17.6 µM); solubility ([2]; pH 7.4, 18 h): 1.1 µg/mL (≈ 3.22 µM); efflux ratio [7]: 1.35; Activity (Rattus norvegicus [16]): Non-toxic; Activity (Rattus norvegicus [17]): Non-toxic; Activity (Rattus norvegicus [18]): Non-toxic
2 | O=[N+]([O-])c1ccc(C2=NOC(c3ccc(N4CCOCC4)cc3)C2)o1 (stereo not drawn) |  |  | 17.2 ×10⁻⁶ cm/s |  | 0.036 | 6.25 µg/mL (≈ 18.2 µM) | 25 µg/mL (≈ 72.8 µM) | 50 µg/mL (≈ 146 µM) | > 200 µg/mL | 12.5 µg/mL (≈ 36.4 µM) | 12.5 µg/mL (≈ 36.4 µM) | > 200 µg/mL | 830 ng/mL | 1630 ng·h/mL | 2.39 h | 108 mL/min/kg | 35 L/kg | 0% | 100% | 2.9 µg/mL (≈ 8.45 µM) | fraction unbound at 4 h, 10 µM [19]: 0.038; Activity (Rattus norvegicus [16]): Non-toxic; Activity (Rattus norvegicus [17]): Non-toxic; Activity (Rattus norvegicus [18]): Non-toxic
3 | O=[N+]([O-])c1ccc(C2=NOC(c3ccc(N4CCOCC4)nc3)C2)o1 (stereo not drawn) | 1.23 h | 3.37 h | 6.47 ×10⁻⁶ cm/s | 14.2 ×10⁻⁶ cm/s | 0.047 | 12.5 µg/mL (≈ 36.3 µM) | 25 µg/mL (≈ 72.6 µM) |  |  |  | 25 µg/mL (≈ 72.6 µM) | > 200 µg/mL | 2730 ng/mL | 3360 ng·h/mL | 0.72 h | 50.3 mL/min/kg | 2.86 L/kg | 0.02% | 47.9% | 3.2 µg/mL (≈ 9.29 µM) | solubility at 18 h [2]: 14.1 µg/mL (≈ 40.9 µM); fraction unbound at 4 h, 10 µM [19]: 0.033; Activity (Rattus norvegicus [16]): Non-toxic; Activity (Rattus norvegicus [17]): Non-toxic; Activity (Rattus norvegicus [18]): Non-toxic
4 | CN1CCN(c2ccc(C3CC(c4ccc([N+](=O)[O-])o4)=NO3)cn2)C(=O)C1 (stereo not drawn) | 0.35 h | 4.24 h | 36.6 ×10⁻⁶ cm/s | 33.3 ×10⁻⁶ cm/s | 0.402 | 12.5 µg/mL (≈ 33.7 µM) | 50 µg/mL (≈ 135 µM) | 50 µg/mL (≈ 135 µM) | 100 µg/mL (≈ 269 µM) | 25 µg/mL (≈ 67.3 µM) | 25 µg/mL (≈ 67.3 µM) | 50 µg/mL (≈ 135 µM) |  |  |  |  |  |  |  |  | solubility at 18 h [2]: 28.9 µg/mL (≈ 77.8 µM); fraction unbound at 4 h, 10 µM [19]: 0.511

— ChEMBL document CHEMBL2146426, “Antitubercular nitrofuran isoxazolines with improved pharmacokinetic properties” (Bioorg Med Chem, 2012)
